Measured values taken from ChEMBL document CHEMBL1125107, “Cephalosporin 3'-quinolone esters with a dual mode of action” (J Med Chem, 1990).
Converted amounts (≈) assume the structure as drawn.

Key:
Format in all cases: functional
Streptococcus pyogenes [1] = assay: Minimum inhibitory concentration against Streptococcus pyogenes 4
Method in brief: (§1)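 Broth MIC determination: serial 2-fold dilutions in Mueller-Hinton broth by standard methodology; the lowest concentration inhibiting growth is reported as the MIC, in nmol/mL.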

Staphylococcus aureus [2] = assay: Minimum inhibitory concentration against Staphylococcus aureus 95 (Methicillin-resistant, high-level beta-lactamase producer)
Method in brief: (§2)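 Serial 2-fold broth dilution in Mueller-Hinton broth, run by standard methodology; read-out is the minimum inhibitory concentration (MIC).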

Proteus vulgaris [3] = assay: Minimum inhibitory concentration against Proteus vulgaris 1028 BC (Class Ic beta-lactamase overproducer); method in brief: as §1
Pseudomonas aeruginosa [4] = assay: Evaluated for the minimum inhibitory concentration against Pseudomonas aeruginosa ATCC 27853
Method in brief: (§3)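 MIC by serial 2-fold dilution in Mueller-Hinton broth; results given as minimum inhibitory concentrations (nmol/mL).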

Pseudomonas aeruginosa [5] = assay: Evaluated for the minimum inhibitory concentration against Pseudomonas aeruginosa 18S/H ( Class Id beta-lactamase overproducer); method in brief: as §3
Streptococcus pneumoniae [6] = assay: Minimum inhibitory concentration against Streptococcus pneumoniae 6301; method in brief: as §1
Pseudomonas aeruginosa [7] = assay: Minimum inhibitory concentration against Pseudomonas aeruginosa ATCC 27853; method in brief: as §1
Proteus vulgaris [8] = assay: Evaluated for the minimum inhibitory concentration against Proteus vulgaris 1028 BC (Class Ic beta-lactamase overproducer; method in brief: as §3
Pseudomonas aeruginosa [9] = assay: Evaluated for the minimum inhibitory concentration against Pseudomonas aeruginosa 18S/H (Class Id beta-lactamase overproducer); method in brief: as §3
Staphylococcus aureus [10] = assay: Evaluated for the minimum inhibitory concentration against Staphylococcus aureus 1059B ( inducible, high level beta-lactamase producer); method in brief: as §2
Streptococcus pneumoniae [11] = assay: Evaluated for in Vitro activity against Streptococcus pneumoniae 6301; method in brief: as §3
Escherichia coli [12] = assay: Evaluated for in Vitro activity against Escherichia coli DC-O; method in brief: as §3
Micrococcus luteus = assay: Evaluated for in Vitro activity against Micrococcus luteus PCI; method in brief: as §3
Staphylococcus aureus [13] = assay: Evaluated for the minimum inhibitory concentration against Staphylococcus aureus 95 (Methicillin-resistant, high-level beta-lactamase producer); method in brief: as §2
Streptococcus pneumoniae [14] = assay: In vitro antibacterial activity was determined against Streptococcus pneumoniae 6301; method in brief: as §1
Proteus mirabilis = assay: In vitro antibacterial activity was determined against Proteus mirabilis 90; method in brief: as §3
Streptococcus pyogenes [15] = assay: In vitro antibacterial activity was determined against Streptococcus pyogenes 4; method in brief: as §1
Staphylococcus aureus [16] = assay: In vitro antibacterial activity was determined against Staphylococcus aureus 1059B ( inducible, high level beta-lactamase producer); method in brief: as §1
Escherichia coli [17] = assay: Evaluated for the in vivo activity in mice against Escherichia coli 257
Escherichia coli [18] = assay: Evaluated for the minimum inhibitory concentration against Escherichia coli UB 1005; method in brief: as §3
Streptococcus pyogenes [19] = assay: Evaluated for the in vivo activity in mice against streptococcus pyogenes 4
Staphylococcus aureus [20] = assay: In vitro antibacterial activity was determined against Staphylococcus aureus 95 (Methicillin-resistant, high-level beta-lactamase producer); method in brief: as §2
Enterococcus faecalis = assay: In vitro antibacterial activity was determined against Enterococcus faecalis ATCC 29212; method in brief: as §3
Proteus vulgaris [21] = assay: In vitro antibacterial activity was determined against Proteus vulgaris 1028 BC (Class Ic beta-lactamase overproducer; method in brief: as §3
Staphylococcus aureus [22] = assay: In vitro antibacterial activity was determined against Staphylococcus aureus 1059B (inducible, high level beta-lactamase producer); method in brief: as §2
Escherichia coli [23] = assay: In vitro antibacterial activity was determined against Escherichia coli TEM-1 (TEM-1 (class IIIa) beta-lactamase producer); method in brief: as §3
Citrobacter freundii = assay: In vitro antibacterial activity was determined against Citrobacter freundii BS-16; method in brief: as §3
Enterobacter cloacae [24] = assay: In vitro antibacterial activity was determined against Enterobacter cloacae P99 (Class Ia beta-lactamase overproducer); method in brief: as §3
Staphylococcus aureus [25] = assay: In vitro antibacterial activity was determined against Staphylococcus aureus ATCC 29213 (inducible, low level beta-lactamase producer); method in brief: as §2
Pseudomonas aeruginosa [26] = assay: In vitro antibacterial activity was determined against Pseudomonas aeruginosa 18S/H (Class Id beta-lactamase overproducer); method in brief: as §1
Serratia marcescens = assay: In vitro antibacterial activity was determined against Serratia marcescens 1071; method in brief: as §1
Escherichia coli [27] = assay: Evaluated for the minimum inhibitory concentration against Escherichia coli TEM-1; method in brief: as §2
Enterobacter cloacae [28] = assay: Evaluated for the minimum inhibitory concentration against Enterobacter cloacae P99; method in brief: as §2
Proteus vulgaris [29] = assay: Evaluated for the minimum inhibitory concentration against Proteus vulgaris 1028 BC; method in brief: as §2

Row | Compound | MIC (Streptococcus pyogenes [1]) [mg/L] | MIC (Staphylococcus aureus [2]) [mg/L] | MIC (Proteus vulgaris [3]) [mg/L] | MIC (Streptococcus pneumoniae [6]) [mg/L] | MIC (Pseudomonas aeruginosa [7]) [mg/L] | MIC (Proteus vulgaris [8]) [mg/L] | MIC (Pseudomonas aeruginosa [9]) [mg/L] | also measured
1 | CCN1CCN(C(=O)NC(C(=O)N[C@@H]2C(=O)N3C(C(=O)O)=C(COC(=O)c4cn(CC)c5cc(N6CCSCC6)c(F)cc5c4=O)CSC23)c2ccccc2)C(=O)C1=O (some centres not stated) | 0.016 (≈ 0.0188 µM) | 1 (≈ 1.18 µM) | 64 (≈ 75.3 µM) | 0.125 (≈ 0.147 µM) |  |  |  | MIC (Pseudomonas aeruginosa [4]): 64 mg/L (≈ 75.3 µM); MIC (Pseudomonas aeruginosa [5]): 32 mg/L (≈ 37.7 µM)
2 | CCn1cc(C(=O)OCC2=C(C(=O)O)N3C(=O)[C@@H](NC(=O)/C(=N/OC)c4csc(N)n4)C3SC2)c(=O)c2cc3c(cc21)OCO3 (some centres not stated) |  | 4 (≈ 6.09 µM) |  |  | 128 (≈ 195 µM) | 0.25 (≈ 0.381 µM) | 16 (≈ 24.4 µM) | 
3 | CN1CCN(c2c(F)cc3c(=O)c(C(=O)OCC4=C(C(=O)O)N5C(=O)[C@@H](NC(=O)/C(=N/OC(C)(C)C(=O)O)c6csc(N)n6)C5SC4)cn(CCF)c3c2F)CC1 (some centres not stated) | 0.5 (≈ 0.597 µM) | 4 (≈ 4.78 µM) |  | 0.5 (≈ 0.597 µM) | 8 (≈ 9.56 µM) | 0.5 (≈ 0.597 µM) | > 128 | 
4 | CCn1cc(C(=O)OCC2=C(C(=O)O)N3C(=O)[C@@H](NC(=O)COc4ccccc4)C3SC2)c(=O)c2cc(F)c(N3CCSCC3)cc21 (some centres not stated) | 4 (≈ 5.86 µM) | 0.5 (≈ 0.732 µM) | 1 (≈ 1.46 µM) | 2 (≈ 2.93 µM) | 128 (≈ 187 µM) |  | 64 (≈ 93.7 µM) | MIC (Staphylococcus aureus [10]): 0.25 mg/L (≈ 0.366 µM)
5 | CO/N=C(/C(=O)N[C@@H]1C(=O)N2C(C(=O)O)=C(CO)CSC12)c1csc(N)n1 (some centres not stated) |  |  |  |  |  |  |  | MIC (Streptococcus pneumoniae [11]): 0.0746 µM (≈ 0.0308 µg/mL); MIC (Escherichia coli [12]): 0.597 µM (≈ 0.247 µg/mL); MIC (Micrococcus luteus): 0.597 µM (≈ 0.247 µg/mL)
6 | CCn1cc(C(=O)OCC2=C(C(=O)O)N3C(=O)[C@@H](NC(=O)/C(=N/OC)c4csc(N)n4)C3SC2)c(=O)c2ccc(C)nc21 (some centres not stated) |  | 8 (≈ 12.7 µM) | 4 (≈ 6.37 µM) |  | > 128 |  | 64 (≈ 102 µM) | 
7 | CN1CCN(c2c(F)cc3c(=O)c(C(=O)OCC4=C(C(=O)O)N5C(=O)[C@@H](NC(=O)/C(=N/OCC(=O)O)c6csc(N)n6)C5SC4)cn(CCF)c3c2F)CC1 (some centres not stated) | 0.5 (≈ 0.618 µM) |  |  | 0.5 (≈ 0.618 µM) | 32 (≈ 39.6 µM) | 0.25 (≈ 0.309 µM) |  | MIC (Staphylococcus aureus [13]): 1 mg/L (≈ 1.24 µM); MIC (Pseudomonas aeruginosa [5]): 4 mg/L (≈ 4.95 µM)
8 | CCn1cc(C(=O)OCC2=C(C(=O)O)N3C(=O)[C@@H](NC(=O)COc4ccccc4)C3SC2)c(=O)c2ccc(C)nc21 (some centres not stated) |  |  |  |  |  |  |  | MIC (Streptococcus pneumoniae [14]): < 0.008 mg/L; MIC (Proteus mirabilis): 32 mg/L (≈ 55.3 µM); MIC (Streptococcus pyogenes [15]): 0.063 mg/L (≈ 0.109 µM); MIC (Staphylococcus aureus [16]): 0.5 mg/L (≈ 0.864 µM)
9 | CO/N=C(\C(=O)N[C@@H]1C(=O)N2C(C(=O)O)=C(COC(C)=O)CS[C@H]12)c1csc(N)n1 [CEFOTAXIME] | < 0.008 | 32 (≈ 70.3 µM) |  | 0.016 (≈ 0.0351 µM) | 64 (≈ 141 µM) | 16 (≈ 35.1 µM) | 128 (≈ 281 µM) | ED50 (Escherichia coli [17]): 1.7 mg/kg; MIC (Escherichia coli [18]): 0.06 mg/L (≈ 0.132 µM); ED50 (Streptococcus pyogenes [19]): 5.2 mg/kg
10 | CCn1cc(C(=O)O)c(=O)c2cc(F)c(-n3cccc3)cc21 [IRLOXACIN] |  |  |  |  |  |  |  | MIC (Streptococcus pneumoniae [14]): 16 mg/L (≈ 53.3 µM); MIC (Proteus mirabilis): 64 mg/L (≈ 213 µM); MIC (Staphylococcus aureus [20]): 0.125 mg/L (≈ 0.416 µM); MIC (Enterococcus faecalis): 2 mg/L (≈ 6.66 µM); MIC (Proteus vulgaris [21]): 0.5 mg/L (≈ 1.67 µM); MIC (Staphylococcus aureus [22]): 0.125 mg/L (≈ 0.416 µM); MIC (Streptococcus pyogenes [15]): > 128 mg/L; MIC (Escherichia coli [23]): 1 mg/L (≈ 3.33 µM); MIC (Citrobacter freundii): 64 mg/L (≈ 213 µM); MIC (Enterobacter cloacae [24]): 0.5 mg/L (≈ 1.67 µM); MIC (Staphylococcus aureus [25]): 0.125 mg/L (≈ 0.416 µM); MIC (Pseudomonas aeruginosa [26]): 64 mg/L (≈ 213 µM); MIC (Serratia marcescens): 0.5 mg/L (≈ 1.67 µM)
11 | CCn1cc(C(=O)O)c(=O)c2ccc(C)nc21 [NALIDIXIC ACID] | 128 (≈ 551 µM) | 8 (≈ 34.4 µM) | 2 (≈ 8.61 µM) | 128 (≈ 551 µM) | 128 (≈ 551 µM) |  | 32 (≈ 138 µM) | MIC (Escherichia coli [27]): 4 mg/L (≈ 17.2 µM)
12 | CCn1cc(C(=O)O)c(=O)c2cc3c(cc21)OCO3 [OXOLINIC ACID] | > 128 | 2 (≈ 7.66 µM) |  | > 128 | 64 (≈ 245 µM) |  |  | MIC (Enterobacter cloacae [28]): 0.5 mg/L (≈ 1.91 µM); MIC (Pseudomonas aeruginosa [5]): 4 mg/L (≈ 15.3 µM); MIC (Proteus vulgaris [29]): 0.063 mg/L (≈ 0.241 µM); MIC (Escherichia coli [27]): 0.25 mg/L (≈ 0.957 µM)
